# Assay results: ChEMBL document CHEMBL1122644, “Ring-substituted 1,2-dialkylated 1,2-bis(hydroxyphenyl)ethanes. 2. Synthesis and estrogen receptor binding affinity of 4,4'-, 5,5'-, and 6,6'-disubstituted metahexestrols” (J Med Chem, 1984)
# Key:
# [1] = molecular target: Estrogen receptor (Bos taurus) (UniProt Q9XSB5+P49884); experiment: Relative binding affinity for calf uterine estrogen receptor is the ratio of molar concentrations of 17-beta-estradiol and compound required to decrease amount of bound [3H]-E2 by 50% X 100.; type: protein assay
# Procedure, shortened: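 Calf uterine cytosol incubated with [3H]estradiol and competitor at 4 °C for 16 h. Free ligand removed with dextran-coated charcoal, then centrifuged and a supernatant aliquot counted. Six competitor concentrations chosen to span 50% competition on a semilog plot. Molar concentrations of unlabeled estradiol and test compound giving 50% reduction in binding were read from the plot.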
# [2] = molecular target: T1, Estrogen receptor (Mus musculus) (UniProt O08537+P19785); experiment: Estrogenic activity in mouse uterotrophic assay at 8 ug; type: functional
# T1 sequence (O08537 whole entry, looked up): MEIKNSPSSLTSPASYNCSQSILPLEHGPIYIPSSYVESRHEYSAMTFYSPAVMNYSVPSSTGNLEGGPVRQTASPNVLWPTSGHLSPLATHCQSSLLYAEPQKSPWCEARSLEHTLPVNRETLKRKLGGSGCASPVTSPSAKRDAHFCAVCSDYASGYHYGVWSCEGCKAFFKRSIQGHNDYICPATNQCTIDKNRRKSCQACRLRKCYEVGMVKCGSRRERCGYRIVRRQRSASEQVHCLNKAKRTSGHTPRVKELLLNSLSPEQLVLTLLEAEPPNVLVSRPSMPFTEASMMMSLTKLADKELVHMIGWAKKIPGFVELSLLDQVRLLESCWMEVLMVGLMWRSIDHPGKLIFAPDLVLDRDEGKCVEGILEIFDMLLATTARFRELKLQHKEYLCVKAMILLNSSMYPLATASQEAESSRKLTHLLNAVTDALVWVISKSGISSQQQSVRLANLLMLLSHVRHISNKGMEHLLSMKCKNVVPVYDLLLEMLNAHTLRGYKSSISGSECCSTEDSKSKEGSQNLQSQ
# T1 sequence (P19785 whole entry, looked up): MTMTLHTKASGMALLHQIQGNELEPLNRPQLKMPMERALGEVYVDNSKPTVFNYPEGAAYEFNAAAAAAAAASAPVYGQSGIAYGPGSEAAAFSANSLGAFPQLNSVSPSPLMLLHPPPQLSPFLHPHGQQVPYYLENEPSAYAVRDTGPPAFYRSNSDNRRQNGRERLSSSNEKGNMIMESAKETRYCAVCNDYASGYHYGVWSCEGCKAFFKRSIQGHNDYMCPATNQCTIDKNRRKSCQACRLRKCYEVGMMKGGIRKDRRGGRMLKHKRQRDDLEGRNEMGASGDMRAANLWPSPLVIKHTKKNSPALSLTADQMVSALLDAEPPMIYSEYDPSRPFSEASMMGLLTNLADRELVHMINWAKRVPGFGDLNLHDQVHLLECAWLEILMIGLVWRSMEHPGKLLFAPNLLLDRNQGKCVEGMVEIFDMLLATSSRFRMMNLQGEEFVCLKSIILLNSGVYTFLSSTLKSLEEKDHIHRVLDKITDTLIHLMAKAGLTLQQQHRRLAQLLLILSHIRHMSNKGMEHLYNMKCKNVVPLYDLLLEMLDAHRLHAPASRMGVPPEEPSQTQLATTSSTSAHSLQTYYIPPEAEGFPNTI
# Procedure, shortened: (§1)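 Uterotrophic test in 20-day-old immature female NMRI mice (14.5 ± 1.2 g), 10 per group. Daily s.c. injections of compound in 0.1 mL olive oil for 3 days. Uteri excised 24 h after final dose, Bouin-fixed, washed, dried and weighed to measure stimulation of uterine growth.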
# [3] = molecular target: T1, Estrogen receptor (Mus musculus); experiment: Estrogenic activity in mouse uterotrophic assay at 24 ug; type: functional; procedure, shortened: as §1
# [4] = molecular target: T1, Estrogen receptor (Mus musculus); experiment: Anti-estrogenic activity in mouse uterotrophic assay at 500 ug; type: functional
# Procedure, shortened: (§2)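 Immature female NMRI mice, 20 days old (14.5 ± 1.2 g), randomized into groups of 10. Test compound in olive oil (0.1 mL) given subcutaneously daily for 3 days alongside estrone stimulation. Uteri removed 24 h after last injection, fixed in Bouin's solution, washed, dried and weighed. Readout is inhibition of estrone-stimulated uterine growth.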
# [5] = molecular target: T1, Estrogen receptor (Mus musculus); experiment: Anti-estrogenic activity as inhibition of estrone-stimulated uterine growth in mice at 2.5 mg/kg; type: functional, organism-based; set-up: dose 2.5 mg/kg; procedure, shortened: as §2
# [6] = molecular target: T1, Estrogen receptor (Mus musculus); experiment: Estrogenic activity in mouse uterotrophic assay at 80 ug; type: functional; procedure, shortened: as §1
# [7] = molecular target: T1, Estrogen receptor (Mus musculus); experiment: Anti-estrogenic activity in mouse uterotrophic assay at 2.5 ug; type: functional; procedure, shortened: as §2
# [8] = molecular target: T1, Estrogen receptor (Mus musculus); experiment: Anti-estrogenic activity in mouse uterotrophic assay at 25 ug; type: functional; procedure, shortened: as §2
# [9] = molecular target: T1, Estrogen receptor (Mus musculus); experiment: Estrogenic activity in mouse uterotrophic assay at 0 ug; type: functional; set-up: unit not given here; procedure, shortened: as §1
# [10] = molecular target: T1, Estrogen receptor (Mus musculus); experiment: Estrogenic activity as uterotrophic effect in mice at 800 ug dose; type: functional; procedure, shortened: as §1
# [11] = molecular target: T1, Estrogen receptor (Mus musculus); experiment: Anti-estrogenic activity in mouse uterotrophic assay at 0 ug; type: functional; set-up: unit not given here; procedure, shortened: as §2
# [12] = molecular target: T1, Estrogen receptor (Mus musculus); experiment: Anti-estrogenic activity in mouse uterotrophic assay at 5 ug; type: functional; procedure, shortened: as §2
# [13] = molecular target: T1, Estrogen receptor (Mus musculus); experiment: Estrogenic activity in mouse uterotrophic assay at 0.8 ug; type: functional; procedure, shortened: as §1
# [14] = molecular target: T1, Estrogen receptor (Mus musculus); experiment: Anti-estrogenic activity in mouse uterotrophic assay at 50 ug; type: functional; procedure, shortened: as §2
# [15] = molecular target: T1, Estrogen receptor (Mus musculus); experiment: Anti-estrogenic activity as inhibition of estrone-stimulated uterine growth in mice at 1 mg/kg; type: functional, organism-based; set-up: dose 1 mg/kg; procedure, shortened: as §2
# [16] = molecular target: T1, Estrogen receptor (Mus musculus); experiment: Estrogenic activity in mouse uterotrophic assay at 100 ug; type: functional; set-up: unit not given here; procedure, shortened: as §1
# [17] = molecular target: T1, Estrogen receptor (Mus musculus); experiment: Anti-estrogenic activity in mouse uterotrophic assay at 100 ug; type: functional; set-up: unit not given here; procedure, shortened: as §2
# [18] = molecular target: T1, Estrogen receptor (Mus musculus); experiment: (§3) Anti-estrogenic activity in mouse uterotrophic assay at 1 ug; type: functional; set-up: unit not given here; procedure, shortened: as §2
# [19] = molecular target: T1, Estrogen receptor (Mus musculus); experiment: Estrogenic activity in mouse uterotrophic assay at 1000 ug; type: functional; set-up: unit not given here; procedure, shortened: as §1
# [20] = molecular target: T1, Estrogen receptor (Mus musculus); experiment: Anti-estrogenic activity in mouse uterotrophic assay at 10 ug; type: functional; set-up: unit not given here; procedure, shortened: as §2
# [21] = molecular target: T1, Estrogen receptor (Mus musculus); experiment: Estrogenic activity in mouse uterotrophic assay at 10 ug; type: functional; set-up: unit not given here; procedure, shortened: as §1
# [22] = molecular target: T1, Estrogen receptor (Mus musculus); experiment: Estrogenic activity in mouse uterotrophic assay at 1 ug; type: functional; procedure, shortened: as §1
# [23] = molecular target: T1, Estrogen receptor (Mus musculus); experiment: as §3; type: functional; procedure, shortened: as §2
# [24] = molecular target: T1, Estrogen receptor (Mus musculus); experiment: Estrogenic activity in mouse uterotrophic assay at 0.1 ug; type: functional; procedure, shortened: as §1
# [25] = molecular target: T1, Estrogen receptor (Mus musculus); experiment: Anti-estrogenic activity as inhibition of estrone-stimulated uterine growth in mice at 10 mg/kg; type: functional, organism-based; set-up: dose 10 mg/kg; procedure, shortened: as §2
# [26] = molecular target: T1, Estrogen receptor (Mus musculus); experiment: Estrogenic activity in mouse uterotrophic assay at 5 ug; type: functional; procedure, shortened: as §1
# [27] = molecular target: T1, Estrogen receptor (Mus musculus); experiment: Estrogenic activity in mouse uterotrophic assay at 50 ug; type: functional; procedure, shortened: as §1
# [28] = molecular target: T1, Estrogen receptor (Mus musculus); experiment: Estrogenic activity in mouse uterotrophic assay at 0.5 ug; type: functional; procedure, shortened: as §1
# [29] = molecular target: T1, Estrogen receptor (Mus musculus); experiment: Anti-estrogenic activity as inhibition of estrone-stimulated uterine growth in mice at 100 mg/kg; type: functional, organism-based; set-up: dose 100 mg/kg; procedure, shortened: as §2
compound,measurement,setting,value
CCC(c1ccc(O)c(CN(C)C)c1)C(CC)c1ccc(O)c(CN(C)C)c1 (configuration not stated),RBA,[1],0.04
CCC(c1ccc(CN(C)C)c(O)c1)C(CC)c1ccc(CN(C)C)c(O)c1 (configuration not stated),RBA,[1],< 0.01
CCC(c1cccc(O)c1)C(CC)c1cccc(O)c1 (configuration not stated),Activity,[2],14.4
same,Activity,[3],18.5
same,Activity,[4],30.9
same,inhibition,[5],27%
same,Activity,[6],30.5
same,Activity,[7],29.5
same,Activity,[8],28.1
same,Activity,[9],10.7
same,RBA,[1],10
same,Weight (mg/g),[10],30.8%
same,Activity,[11],12.5
same,Activity,[12],23.5
same,Activity,[13],11.8
same,Activity,[14],28.3
CCC(c1ccc(O)c(N(C)C)c1)C(CC)c1ccc(O)c(N(C)C)c1 (configuration not stated),RBA,[1],< 0.01
CCC(c1ccc(N)c(O)c1)C(CC)c1ccc(N)c(O)c1 (configuration not stated),inhibition,[15],29%
same,Activity,[16],19.5
same,Activity,[9],13.9
same,Activity,[17],42.3
same,RBA,[1],0.52
same,Activity,[18],33
same,Activity,[19],36.6
same,Activity,[20],41.7
same,Activity,[11],14.8
same,Activity,[21],19.9
CCC(c1ccc(O)c(C)c1)C(CC)c1ccc(O)c(C)c1 (configuration not stated),RBA,[1],8.1
CCC(c1ccc(O)c(Cl)c1)C(CC)c1ccc(O)c(Cl)c1 (configuration not stated),RBA,[1],1.6
CCC(c1cc(O)ccc1F)C(CC)c1cc(O)ccc1F (configuration not stated),Activity,[22],15.5
same,Activity,[16],39
same,Activity,[9],13.1
same,Activity,[17],41.2
same,RBA,[1],7
same,Activity,[23],37.8
same,Activity,[19],34.6
same,Activity,[20],38.9
same,Activity,[11],13.7
same,Activity,[21],23.2
CCC(c1ccc(COC)c(O)c1)C(CC)c1ccc(COC)c(O)c1 (configuration not stated),RBA,[1],0.03
CCC(c1ccc(O)c(COC)c1)C(CC)c1ccc(O)c(COC)c1 (configuration not stated),RBA,[1],0.55
CCC(c1ccc(Cl)c(O)c1)C(CC)c1ccc(Cl)c(O)c1 (configuration not stated),RBA,[1],0.07
CCC(c1ccc(N(C)C)c(O)c1)C(CC)c1ccc(N(C)C)c(O)c1 (configuration not stated),RBA,[1],< 0.01
CCC(c1ccc(C)c(O)c1)C(CC)c1ccc(C)c(O)c1 (configuration not stated),Activity,[22],21.7
same,inhibition,[15],24%
same,Activity,[16],46.2
same,Activity,[9],13.9
same,Activity,[17],41.8
same,RBA,[1],0.73
same,Activity,[18],34.3
same,Activity,[24],14.3
same,inhibition,[25],3%
same,Activity,[19],43.5
same,Activity,[20],39.6
same,Activity,[11],14.8
same,Activity,[21],45
CCC(c1ccc(I)c(O)c1)C(CC)c1ccc(I)c(O)c1 (configuration not stated),RBA,[1],< 0.01
CCC(c1ccc(O)c(I)c1)C(CC)c1ccc(O)c(I)c1 (configuration not stated),RBA,[1],0.17
CCC(c1ccc(O)c(F)c1)C(CC)c1ccc(O)c(F)c1 (configuration not stated),RBA,[1],16
CCC(c1ccc(O)cc1F)C(CC)c1ccc(O)cc1F (configuration not stated),RBA,[1],6.5
CCC(c1ccc(CO)c(O)c1)C(CC)c1ccc(CO)c(O)c1 (configuration not stated),RBA,[1],0.03
CCC(c1ccc(O)cc1O)C(CC)c1ccc(O)cc1O (configuration not stated),RBA,[1],32
CCC(c1cc(O)ccc1C)C(CC)c1cc(O)ccc1C (configuration not stated),Activity,[26],19.8
same,inhibition,[15],39%
same,Activity,[16],52.1
same,Activity,[9],13.7
same,Activity,[17],31
same,RBA,[1],15
same,Activity,[18],27.2
same,inhibition,[25],47%
same,Activity,[27],41.9
same,Activity,[28],13.3
same,Activity,[19],50.5
same,Activity,[20],25.4
same,inhibition,[29],22%
same,Activity,[11],13.7
same,Activity,[21],37.5
